Measured values taken from ChEMBL document CHEMBL1155246, “Synthesis, antioxidant properties and radioprotective effects of new benzothiazoles and thiadiazoles” (Bioorg Med Chem, 2009).

Tests used:
[1] = system: Radical scavenging activity; experiment: Antioxidant activity assessed as DPPH free radical scavenging activity by UV spectroscopic method; format: functional
[2] = Antioxidant activity assessed as ABTS free radical scavenging activity by radical cation discoloration assay; format: functional
Outline: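 ABTS radical cation made by mixing aqueous 7.0 mM ABTS with potassium persulfate to 3.5 mM final and holding overnight in the dark. It was diluted with ethanol to an initial A734 of 0.70 at 30 °C. Test compound was added at several concentrations. Absorbance at 734 nm was read at 0, 0.5 and 1 min, then every 5 min to steady state. IC50 was taken as the concentration giving 50% reduction of the radical cation.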

Mus musculus [3] = experiment: Radioprotective activity against gamma radiation-induced toxicity in Swiss CD1 mouse assessed as survival at 349 mg/kg, ip administered 90 mins before 8.2 Gy irradiation measured after 30 days; format: functional; details: Swiss CD1, light or radiation study, route intraperitoneal
Outline: (§1)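 Male six-week-old Swiss CD1 mice, 10 per group; compound in Mygliol 812 given ip (20 ml/kg) at maximum tolerated dose (1/2 LD50tox/48H) 90 min before 60Co gamma irradiation (300 mGy/min) at 8.2 Gy (LD99.9/30days) or 10.2 Gy; survival percentage at day 30.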

Mus musculus [4] = experiment: Radioprotective activity against gamma radiation-induced toxicity in Swiss CD1 mouse assessed as survival at 349 mg/kg, ip administered 90 mins before 10.2 Gy irradiation measured after 30 days; format: functional; details: Swiss CD1, light or radiation study, route intraperitoneal; outline: as §1
[5] = Acute toxicity in Swiss CD1 mouse assessed as lethality after 48 hrs; format: organism-based; details: in vivo
Outline: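 Male six-week-old Swiss CD1 mice; compound given intraperitoneally at different concentrations; deaths counted at 48 h to derive LD50tox/48H, the concentration killing 50% of animals.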

Mus musculus [6] = experiment: Radioprotective activity against gamma radiation-induced toxicity in Swiss CD1 mouse assessed as survival at 400 mg/kg, ip administered 90 mins before 8.2 Gy irradiation measured after 30 days; format: functional; details: Swiss CD1, light or radiation study, route intraperitoneal; outline: as §1
Mus musculus [7] = experiment: Radioprotective activity against gamma radiation-induced toxicity in B6D2F1 mouse assessed as survival at 400 mg/kg, ip administered 15 mins before 8.8 Gy irradiation measured after 30 days; format: functional; details: B6D2F1, light or radiation study, route intraperitoneal
Mus musculus [8] = experiment: Radioprotective activity against gamma radiation-induced toxicity in Swiss CD1 mouse assessed as survival at 400 mg/kg, ip administered 90 mins before 10.2 Gy irradiation measured after 30 days; format: functional; details: Swiss CD1, light or radiation study, route intraperitoneal; outline: as §1
Mus musculus [9] = experiment: Radioprotective activity against gamma radiation-induced toxicity in B6D2F1 mouse assessed as survival at 400 mg/kg, ip administered 15 mins before 10.8 Gy irradiation measured after 30 days; format: functional; details: B6D2F1, light or radiation study, route intraperitoneal
Mus musculus [10] = experiment: Radioprotective activity against gamma radiation-induced toxicity in Swiss CD1 mouse assessed as survival at 308 mg/kg, ip administered 90 mins before 10.2 Gy irradiation measured after 30 days; format: functional; details: Swiss CD1, light or radiation study, route intraperitoneal; outline: as §1
Mus musculus [11] = experiment: Radioprotective activity against gamma radiation-induced toxicity in Swiss CD1 mouse assessed as survival at 308 mg/kg, ip administered 90 mins before 8.2 Gy irradiation measured after 30 days; format: functional; details: Swiss CD1, light or radiation study, route intraperitoneal; outline: as §1
Mus musculus [12] = experiment: Radioprotective activity against gamma radiation-induced toxicity in B6D2F1 mouse assessed as survival at 480 mg/kg, ip administered 15 mins before 8.8 Gy irradiation measured after 30 days; format: functional; details: B6D2F1, light or radiation study, route intraperitoneal
Mus musculus [13] = experiment: Radioprotective activity against gamma radiation-induced toxicity in Swiss CD1 mouse assessed as survival at 480 mg/kg, ip administered 90 mins before 8.2 Gy irradiation measured after 30 days; format: functional; details: Swiss CD1, light or radiation study, route intraperitoneal; outline: as §1
Mus musculus [14] = experiment: Radioprotective activity against gamma radiation-induced toxicity in Swiss CD1 mouse assessed as survival at 480 mg/kg, ip administered 90 mins before 10.2 Gy irradiation measured after 30 days; format: functional; details: Swiss CD1, light or radiation study, route intraperitoneal; outline: as §1
Mus musculus [15] = experiment: Radioprotective activity against gamma radiation-induced toxicity in B6D2F1 mouse assessed as survival at 240 mg/kg, ip administered 15 mins before 8.8 Gy irradiation measured after 30 days; format: functional; details: B6D2F1, light or radiation study, route intraperitoneal
Mus musculus [16] = experiment: Radioprotective activity against gamma radiation-induced toxicity in B6D2F1 mouse assessed as survival at 260 mg/kg, ip administered 15 mins before 10.8 Gy irradiation measured after 30 days; format: functional; details: B6D2F1, light or radiation study, route intraperitoneal
Mus musculus [17] = experiment: Radioprotective activity against gamma radiation-induced toxicity in Swiss CD1 mouse assessed as survival at 260 mg/kg, ip administered 90 mins before 10.2 Gy irradiation measured after 30 days; format: functional; details: Swiss CD1, light or radiation study, route intraperitoneal; outline: as §1
Mus musculus [18] = experiment: Radioprotective activity against gamma radiation-induced toxicity in B6D2F1 mouse assessed as survival at 260 mg/kg, ip administered 15 mins before 8.8 Gy irradiation measured after 30 days; format: functional; details: B6D2F1, light or radiation study, route intraperitoneal
Mus musculus [19] = experiment: Radioprotective activity against gamma radiation-induced toxicity in Swiss CD1 mouse assessed as survival at 260 mg/kg, ip administered 90 mins before 8.2 Gy irradiation measured after 30 days; format: functional; details: Swiss CD1, light or radiation study, route intraperitoneal; outline: as §1
Mus musculus [20] = experiment: Radioprotective activity against gamma radiation-induced toxicity in Swiss CD1 mouse assessed as survival at 340 mg/kg, ip administered 90 mins before 10.2 Gy irradiation measured after 30 days; format: functional; details: Swiss CD1, light or radiation study, route intraperitoneal; outline: as §1
Mus musculus [21] = experiment: Radioprotective activity against gamma radiation-induced toxicity in Swiss CD1 mouse assessed as survival at 340 mg/kg, ip administered 90 mins before 8.2 Gy irradiation measured after 30 days; format: functional; details: Swiss CD1, light or radiation study, route intraperitoneal; outline: as §1
Mus musculus [22] = experiment: Radioprotective activity against gamma radiation-induced toxicity in Swiss CD1 mouse assessed as survival at 368 mg/kg, ip administered 90 mins before 10.2 Gy irradiation measured after 30 days; format: functional; details: Swiss CD1, light or radiation study, route intraperitoneal; outline: as §1
Mus musculus [23] = experiment: Radioprotective activity against gamma radiation-induced toxicity in Swiss CD1 mouse assessed as survival at 368 mg/kg, ip administered 90 mins before 8.2 Gy irradiation measured after 30 days; format: functional; details: Swiss CD1, light or radiation study, route intraperitoneal; outline: as §1

| SMILES | IC50 [1] [µM] | IC50 ([2]; read-out: IC50) [µM] | further results |
| --- | --- | --- | --- |
| CCc1nnc(N)s1 | > 4000 | – | – |
| N=c1sc2ccccc2n1CCO | > 4000 | – | – |
| N=c1sc2ccccc2n1CCSS(=O)(=O)O | – | – | IC50 [2]: ND(Insoluble) |
| CCSc1nn(CCSP(=O)(O)O)c(=N)s1 | – | 76.9 | – |
| CCOc1ccc2nc(S)sc2c1 | 46 | 88.4 | – |
| CCSc1nnc(S)s1 | 53 | 23.1 | survival at 349 mg/kg (Mus musculus [3]): 0%; survival at 349 mg/kg (Mus musculus [4]): 0%; LD50 at 48 h [5]: 698 mg/kg |
| CCOc1ccc2c(c1)sc(=N)n2CCSS(=O)(=O)O | – | – | IC50 [2]: ND(Insoluble) |
| NCCCNCCSP(=O)(O)O [AMIFOSTINE] | 100 | – | survival at 400 mg/kg (Mus musculus [6]): 50%; survival at 400 mg/kg (Mus musculus [7]): 100%; survival at 400 mg/kg (Mus musculus [8]): 20%; survival at 400 mg/kg (Mus musculus [9]): 60%; LD50 at 48 h [5]: 800 mg/kg |
| SCCNc1nc2ccccc2s1 | 1390 | 1520 | survival at 308 mg/kg (Mus musculus [10]): 0%; survival at 308 mg/kg (Mus musculus [11]): 60%; LD50 at 48 h [5]: > 616 mg/kg |
| Sc1nc2ccccc2s1 [2-MERCAPTOBENZOTHIAZOLE] | 92 | 79.8 | survival at 480 mg/kg (Mus musculus [12]): 100%; survival at 480 mg/kg (Mus musculus [13]): 60%; survival at 480 mg/kg (Mus musculus [14]): 0%; survival at 240 mg/kg (Mus musculus [15]): 90%; LD50 at 48 h [5]: > 960 mg/kg |
| CCOc1ccc2c(c1)sc(=N)n2CCO | 1400 | – | – |
| Cc1ccc2nc(S)sc2c1 | 91 | 76.7 | survival at 260 mg/kg (Mus musculus [16]): 0%; survival at 260 mg/kg (Mus musculus [17]): 0%; survival at 260 mg/kg (Mus musculus [18]): 100%; LD50 at 48 h [5]: > 520 mg/kg; survival at 260 mg/kg (Mus musculus [19]): 80% |
| CCC(=O)Nc1nc2ccc(C)cc2s1 | > 4000 | – | – |
| CCc1nnc(S)s1 | 84 | 21.3 | survival at 340 mg/kg (Mus musculus [20]): 0%; survival at 340 mg/kg (Mus musculus [21]): 30%; LD50 at 48 h [5]: > 680 mg/kg |
| CCSc1nn(CCSS(=O)(=O)O)c(=N)s1 | – | 8.32 | – |
| CCc1nn(CCSS(=O)(=O)O)c(=N)s1 | – | 51.9 | – |
| CCSc1nnc(NCCS)s1 | 110 | 390 | survival at 368 mg/kg (Mus musculus [22]): 0%; survival at 368 mg/kg (Mus musculus [23]): 0%; LD50 at 48 h [5]: > 736 mg/kg |
| CCc1nn(CCSP(=O)(O)O)c(=N)s1 | – | 90.3 | – |
| Cc1ccc2c(c1)sc(=N)n2CCSS(=O)(=O)O | – | – | IC50 [2]: ND(Insoluble) |
| Cc1c(C)c2c(c(C)c1O)CCC(C)(C(=O)O)O2 (stereo not drawn) [TROLOX] | 34 | – | – |

Now from value to compound, other results behind:

| IC50 [1] [µM] | SMILES | IC50 ([2]; read-out: IC50) [µM] | further results |
| --- | --- | --- | --- |
| > 4000 | CCC(=O)Nc1nnc(CC)s1 | – | – |
| 2400 | CCc1nn(CCO)c(=N)s1 | – | – |
| > 4000 | CCOc1ccc2nc(N)sc2c1 | – | – |
| > 4000 | CCSc1nnc(N)s1 | – | – |
| 20 | O=C1O[C@H]([C@@H](O)CO)C(O)=C1O [ASCORBIC ACID] | 46.5 | – |
| 3500 | CCSc1nn(CCO)c(=N)s1 | – | – |
| 96 | N[C@@H](CCC(=O)N[C@@H](CS)C(=O)NCC(=O)O)C(=O)O [GLUTATHIONE] | – | – |
| > 4000 | CCOc1ccc2nc(NC(=O)CC)sc2c1 | – | – |
| > 4000 | Cc1ccc2c(c1)sc(=N)n2CCO | – | – |
| 3170 | Cc1ccc2nc(NCCS)sc2c1 | 4040 | – |
| > 4000 | CCSc1nnc(NC(=O)CC)s1 | – | – |
| > 4000 | CCC(=O)Nc1nc2ccccc2s1 | – | – |
